According to ChEMBL document CHEMBL1158396 (2009):

Assays:
HL-60 [1] = test: Antiproliferative activity against human HL60 cells at 10 uM after 72 hrs by MTS assay; assay type: functional; conditions: HL-60, 72 h
How it was run: (§1)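 Cells kept in Glutamax RPMI with 10% fetal calf serum, penicillin and streptomycin, at 37 °C in 5% CO2. Plated at 500–800 cells/well and left 24 h before adding compound in DMSO (10^-6 or 10^-5 M final). Exposure was continuous for 72 h, then MTS read-out at 490 nm, in triplicate. Percent inhibition was taken from absorbance versus control wells after blank subtraction.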

HL-60 [2] = test: Antiproliferative activity against human HL60 cells at 1 uM after 72 hrs by MTS assay; assay type: functional; conditions: HL-60, 72 h; how it was run: as §1
K562 [3] = test: Antiproliferative activity against human K562 cells at 10 uM after 72 hrs by MTS assay; assay type: functional; conditions: K562, 72 h; how it was run: as §1
K562 [4] = test: Antiproliferative activity against human K562 cells at 1 uM after 72 hrs by MTS assay; assay type: functional; conditions: K562, 72 h; how it was run: as §1
[5] = molecular target: Cyclin-dependent kinase 5/CDK5 activator 1 (Homo sapiens) (UniProt Q00535+Q15078); test: Inhibition of GST-CDK5/p25 expressed in Escherichia coli assessed as residual enzyme activity at 10 uM
Cyclin-dependent kinase 5/CDK5 activator 1 (Homo sapiens), sequence (Q00535 whole entry): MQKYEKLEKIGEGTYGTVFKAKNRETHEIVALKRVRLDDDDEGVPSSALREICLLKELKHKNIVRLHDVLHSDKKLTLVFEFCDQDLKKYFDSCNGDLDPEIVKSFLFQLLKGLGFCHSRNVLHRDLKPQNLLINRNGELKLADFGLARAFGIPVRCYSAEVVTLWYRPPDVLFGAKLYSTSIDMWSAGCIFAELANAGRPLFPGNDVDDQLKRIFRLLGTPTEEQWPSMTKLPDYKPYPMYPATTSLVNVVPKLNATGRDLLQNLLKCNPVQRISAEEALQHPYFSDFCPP
Cyclin-dependent kinase 5/CDK5 activator 1 (Homo sapiens), sequence (Q15078 99-307 partner limits assumed): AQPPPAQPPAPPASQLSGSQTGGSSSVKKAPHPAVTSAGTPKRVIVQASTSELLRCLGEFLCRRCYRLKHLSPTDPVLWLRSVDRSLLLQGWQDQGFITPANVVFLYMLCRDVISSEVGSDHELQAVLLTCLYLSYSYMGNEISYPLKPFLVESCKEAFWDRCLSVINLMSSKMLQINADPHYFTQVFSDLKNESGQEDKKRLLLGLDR

Sus scrofa [6] = organism: Sus scrofa; test: Inhibition of pig GSK3 assessed as residual enzyme activity at 10 uM
Sus scrofa [7] = organism: Sus scrofa; test: Inhibition of pig CK1 assessed as residual enzyme activity at 10 uM
[8] = molecular target: Dual specificity tyrosine-phosphorylation-regulated kinase 1A (Rattus norvegicus) (UniProt Q63470); test: Inhibition of rat GST-fused Dyrk1a expressed in Escherichia coli assessed as residual enzyme activity at 10 uM
HL-60 [9] = test: Antiproliferative activity against human HL60 cells at 0.25 nM after 72 hrs by MTS assay; assay type: functional; conditions: HL-60, 72 h
K562 [10] = test: Antiproliferative activity against human K562 cells at 0.25 nM after 72 hrs by MTS assay; assay type: functional; conditions: K562, 72 h

Activity [5] | Activity (Sus scrofa [6]) | Activity (Sus scrofa [7]) | Activity [8] | Structure (SMILES) | inhibition at 10 µM (HL-60 [1]) | inhibition at 1 µM (HL-60 [2]) | inhibition at 10 µM (K562 [3]) | inhibition at 1 µM (K562 [4]) | inhibition at 0.00025 µM (HL-60 [9]) | inhibition at 0.00025 µM (K562 [10])
> 65% | > 65% | > 65% | > 65% | CC(=O)OC[C@H]1O[C@@H](N2C(=O)/C(=C3/C(=O)Nc4ncc(Br)cc43)c3cc(Br)ccc32)[C@H](OC(C)=O)[C@@H](OC(C)=O)[C@@H]1OC(C)=O | 0% | 0% | 4% | 3% |  | 
> 65% | > 65% | > 65% | > 65% | CC(=O)OC[C@H]1O[C@@H](N2C(=O)/C(=C3/C(=O)Nc4ccc(C#CCCO)cc43)c3ccccc32)[C@H](OC(C)=O)[C@@H](OC(C)=O)[C@@H]1OC(C)=O | 8% | 0% | 33% | 2% |  | 
 |  |  |  | CC(=O)O[C@@]12CO[C@@H]1C[C@H](O)[C@@]1(C)C(=O)[C@H](O)C3=C(C)[C@@H](OC(=O)[C@H](O)[C@@H](NC(=O)OC(C)(C)C)c4ccccc4)C[C@@](O)([C@@H](OC(=O)c4ccccc4)[C@H]21)C3(C)C [DOCETAXEL] |  |  |  |  | 46% | 32%
 |  |  |  | CC(=O)OC[C@H]1O[C@@H](N2C(=O)/C(=C3/C(=O)Nc4ncc(C#CCNC(=O)OCc5ccccc5)cc43)c3cc(Br)ccc32)[C@H](OC(C)=O)[C@@H](OC(C)=O)[C@@H]1OC(C)=O | 0% | 0% | 5% | 0% |  | 
 |  |  |  | CC(=O)OC[C@H]1O[C@@H](N2C(=O)/C(=C3/C(=O)Nc4ncc(I)cc43)c3cc(Br)ccc32)[C@H](OC(C)=O)[C@@H](OC(C)=O)[C@@H]1OC(C)=O | 0% | 0% | 3% | 0% |  | 
 |  |  |  | CC(=O)OC[C@H]1O[C@@H](N2C(=O)/C(=C3/C(=O)Nc4ncc(C#CCCO)cc43)c3ccccc32)[C@H](OC(C)=O)[C@@H](OC(C)=O)[C@@H]1OC(C)=O | 0% | 0% | 10% | 5% |  | 
> 65% | > 65% | > 65% | > 65% | CC(=O)OC[C@H]1O[C@@H](N2C(=O)/C(=C3/C(=O)Nc4ccc(I)cc43)c3cc(Br)ccc32)[C@H](OC(C)=O)[C@@H](OC(C)=O)[C@@H]1OC(C)=O | 0% | 0% | 3% | 0% |  | 
> 65% |  |  | > 65% | CC(=O)OC[C@H]1O[C@@H](N2C(=O)/C(=C3/C(=O)Nc4ncc(Br)cc43)c3ccccc32)[C@H](OC(C)=O)[C@@H](OC(C)=O)[C@@H]1OC(C)=O |  |  |  |  |  | 
> 65% | > 65% | > 65% | > 65% | CC(=O)OC[C@H]1O[C@@H](N2C(=O)/C(=C3/C(=O)Nc4ccc(C#CCNC(=O)OCc5ccccc5)cc43)c3cc(Br)ccc32)[C@H](OC(C)=O)[C@@H](OC(C)=O)[C@@H]1OC(C)=O | 0% | 0% | 2% | 1% |  | 
> 65% | > 65% | > 65% | > 65% | CC(=O)OC[C@H]1O[C@@H](N2C(=O)/C(=C3/C(=O)Nc4ncc(C#CCNC(=O)OCc5ccccc5)cc43)c3ccccc32)[C@H](OC(C)=O)[C@@H](OC(C)=O)[C@@H]1OC(C)=O | 11% | 0% | 59% | 4% |  | 
> 65% |  |  | > 65% | CC(=O)OC[C@H]1O[C@@H](N2C(=O)/C(=C3/C(=O)Nc4ccc(I)cc43)c3ccccc32)[C@H](OC(C)=O)[C@@H](OC(C)=O)[C@@H]1OC(C)=O |  |  |  |  |  | 
> 65% | > 65% | > 65% | > 65% | CC(=O)OC[C@H]1O[C@@H](N2C(=O)/C(=C3/C(=O)Nc4ncc(I)cc43)c3ccccc32)[C@H](OC(C)=O)[C@@H](OC(C)=O)[C@@H]1OC(C)=O | 1% | 0% | 47% | 0% |  | 
> 65% | > 65% | > 65% | > 65% | CC(=O)OC[C@H]1O[C@@H](N2C(=O)/C(=C3/C(=O)Nc4ccc(C#CCNC(=O)OCc5ccccc5)cc43)c3ccccc32)[C@H](OC(C)=O)[C@@H](OC(C)=O)[C@@H]1OC(C)=O | 1% | 0% | 6% | 0% |  | 
